Here are results for twelve compounds from ChEMBL document CHEMBL5252537, “Usnic Acid Benzylidene Analogues as Potent Mechanistic Target of Rapamycin Inhibitors for the Control of Breast Malignancies” (J Nat Prod, 2017).

The subject of test [1] is MCF7. The test can be described thus: Antiproliferative activity against human MCF7 cells incubated for 72 hrs by MTT assay. Format: functional, cell-based. The following applies: MCF7, 72 h. A digest of the protocol:
(§1)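 Cells seeded at 5 × 10^3/well and allowed to attach overnight, then washed with PBS. Compound diluted from 10 mM DMSO stock into medium (100 ng/mL HGF added for c-Met-expressing cells), in triplicate, 72 h at 37 °C. MTT added for 4 h, formazan dissolved in DMSO, absorbance read at 570 nm. Cell numbers taken from a standard curve; IC50 calculated.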
Background: Formazan colour is commonly taken as a measure of viable cells.

Test [2] relates to MDA-MB-231. The test can be described thus: Antiproliferative activity against human MDA-MB-231 cells incubated for 72 hrs by MTT assay. The class given is functional, cell-based. The following applies: MDA-MB-231, 72 h. A digest of the protocol: as §1

Consider `CC(=O)C1=C(O)C=C2Oc3c(C(=O)/C=C/c4ccc(OCc5ccccc5)cc4)c(O)c(C)c(O)c3[C@]2(C)C1=O`, for which the values for the concentration for half-maximal inhibition (IC50) in test [1] and in test [2] were 1140 nM and 950 nM, respectively.

As for `CC(=O)C1=C(O)C=C2Oc3c(C(=O)/C=C/c4ccc(F)cc4)c(O)c(C)c(O)c3[C@]2(C)C1=O`, the IC50 in test [1] was found to be 2980 nM; in test [2], 3310 nM.

For the compound `CC(=O)C1=C(O)C=C2Oc3c(C(=O)/C=C/c4ccc(C)cc4)c(O)c(C)c(O)c3[C@]2(C)C1=O`, the IC50 in test [1] was found to be 1330 nM; in test [2], 1650 nM.

Regarding `CC(=O)C1=C(O)C=C2Oc3c(C(=O)/C=C/c4cccc(C(F)(F)F)c4)c(O)c(C)c(O)c3[C@]2(C)C1=O`, the half-maximal inhibitory concentration (IC50) in test [1] is 1230 nM; in test [2], 1160 nM.

As to `CC(=O)C1=C(O)C=C2Oc3c(C(=O)/C=C/c4cccc(F)c4)c(O)c(C)c(O)c3[C@]2(C)C1=O`, the 50% inhibitory concentration (IC50) is 3630 nM in test [1] and 4790 nM in test [2].

Consider `CC(=O)C1=C(O)C=C2Oc3c(C(=O)/C=C/c4cc(C(F)(F)F)cc(C(F)(F)F)c4)c(O)c(C)c(O)c3[C@]2(C)C1=O`, for which the results for the IC50 in test [1] and in test [2] were 910 nM and 720 nM, respectively.

With `CC(=O)C1=C(O)C=C2Oc3c4c(c(C)c(O)c3[C@]2(C)C1=O)OC(c1ccc(F)cc1)CC4=O` (some centres undefined), the results for the 50% inhibitory concentration (IC50) in test [1] and in test [2] were 6220 nM and 6890 nM, respectively.

Regarding `CC(=O)C1=C(O)C=C2Oc3c4c(c(C)c(O)c3[C@]2(C)C1=O)OC(c1ccc(OC(F)(F)F)cc1)CC4=O` (some centres undefined), the IC50 in test [1] is 1510 nM; in test [2], 1790 nM.

As for `CC(=O)C1=C(O)C=C2Oc3c(C(=O)/C=C/c4c(Cl)cccc4Cl)c(O)c(C)c(O)c3[C@]2(C)C1=O`, the figures for the IC50 in test [1] and in test [2] were 1530 nM and 5690 nM, respectively.

For the compound `CC(=O)C1=C(O)C=C2Oc3c(C(=O)/C=C/c4ccc(-c5ccc(F)cc5)cc4)c(O)c(C)c(O)c3[C@]2(C)C1=O`, the 50% inhibitory concentration (IC50) in test [1] was 520 nM; in test [2], 680 nM.

For the compound `CC(=O)C1=C(O)C=C2Oc3c(C(=O)/C=C/c4ccc(OCc5ccc(F)cc5)cc4)c(O)c(C)c(O)c3[C@]2(C)C1=O`, the IC50 amounted to 750 nM in test [1] and 910 nM in test [2].

With `CC(=O)C1=C(O)C=C2Oc3c4c(c(C)c(O)c3[C@]2(C)C1=O)OC(c1cccc(Cl)c1)CC4=O` (some centres undefined), the half-maximal inhibitory concentration (IC50) in test [1] was determined as 6320 nM; in test [2], 6410 nM.

In general, IC50 refers to the concentration needed to halve the response being measured.
